Source: PubChem BioAssay
An excerpt weighted towards active compounds, which were near 2.2% of everything screened.
NR2E3 ag-1 – agonists of human nuclear receptor NR2E3. GST-NR2E3/biotin-RetCOR TR-FRET, 1536-well. inhibition of corepressor binding, % at 4.78 µM. hit rate 0.12% among 320,000. AID 2300;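 active = percent inhibition above the cutoff of mean plus 3 SD of all tested compounds, set per screening campaign, cut at about 20% in these data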;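 note: 0% = DMSO wells and 100% = biotin wells as full block of FRET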
Target sequence (Q9Y5X4 whole entry, looked up): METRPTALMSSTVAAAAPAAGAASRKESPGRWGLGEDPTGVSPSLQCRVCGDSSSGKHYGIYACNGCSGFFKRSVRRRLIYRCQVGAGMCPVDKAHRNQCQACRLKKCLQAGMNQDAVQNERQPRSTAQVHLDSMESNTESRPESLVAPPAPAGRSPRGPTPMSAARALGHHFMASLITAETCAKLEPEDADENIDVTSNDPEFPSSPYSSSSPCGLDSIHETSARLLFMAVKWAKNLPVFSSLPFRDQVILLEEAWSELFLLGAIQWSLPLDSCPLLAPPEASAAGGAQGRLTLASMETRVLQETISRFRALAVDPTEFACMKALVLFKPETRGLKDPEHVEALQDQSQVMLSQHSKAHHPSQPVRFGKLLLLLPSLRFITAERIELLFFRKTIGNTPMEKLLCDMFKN
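Assay system: NR2E3–RetCOR corepressor complex. Quantity: 1.35 nM GST-NR2E3. Buffer or medium: pH 7.5 Tris-based buffer. Reagent: biotinylated RetCOR corepressor at 7 nM final. Schedule: 5 h at 4 °C. Detection: TR-FRET, emission read at 617 and 671 nm. Replicates: one well per compound, singlicate testing.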
SMARCA2 act – activators of SMARCA2 function | activation, % at 9.1 µM | AID 652017 | MG213 cells, MMTV-luciferase reporter, dexamethasone, overnight | hit rate 1% among 370,000; in the data active = activation above about 7.8%;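 note: 0% = vehicle wells and 100% = reference activator wells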
COUP-TFII inh – blocks human COUP-TFII nuclear receptor; HEK293T NGFI-A luciferase reporter, luminescence; inhibition, % at 8.6 µM; hit rate 0.7% among 370,000; AID 686940;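 active = inhibition above a per-plate cutoff, mean inhibition of test wells between control levels plus 3 SD, cut at about 38% in these data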;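 note: cells cotransfected with COUP-TFII expression vector driving the NGFI-A reporter; 0% = median of COUP-TF2 test wells and 100% = reporter-only cells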
NR2E3 ag-2 – activates human NR2E3 receptor; AID 602229; inhibition of corepressor binding, % at 3.98 µM; hit rate 0.35% among 360,000; Q9Y5X4; CHO-S Gal4-NCOR/VP16-NR2E3 two-hybrid, luciferase;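 active = inhibition above the mean of all tested compounds plus 3 SD, cut at about 70% in these data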;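 note: 0% = DMSO with NR2E3 transfected cells and 100% = cells lacking NR2E3 construct; higher means lower luciferase signal from less NR2E3 corepressor binding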
GalR3 antag – antagonists of human GalR3; inhibition, % at 3 µM; O60755; HEK293 GalR3-CNG cAMP membrane potential fluorescence; galR3 body fused to GalR1 C-terminus; hit rate 0.44% among 360,000; AID 651719;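 active = inhibition above the screen-wide average plus 3 SD, cut at about 13% in these data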;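 note: forskolin and galanin both at EC90 stimulate the cells; cAMP rise reported by CNG channel membrane potential dye signal; 0% = forskolin plus galanin with DMSO and 100% = forskolin alone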
Active calls of the source: *; · = not tested or not shown.

SMILES | NR2E3 ag-1 | SMARCA2 act | COUP-TFII inh | NR2E3 ag-2 | GalR3 antag
CN1[C@@H](Cc2ccccc2)COc2cccc(F)c2S1(=O)=O | · | 0 | 3 | · | ·
CC(=C1C(=O)c2ccccc2C1=O)N1CCc2ccccc2C1 | 3 | 7.9* | -11 | -13 | -9
Cc1ccc(Cn2cc(CN(C)S(=O)(=O)c3ccccc3Br)nn2)cc1 | · | 0 | -2 | · | ·
Cc1ccc(O)c(NC(=O)c2cc(-c3ccccc3)on2)c1 | 4 | 7.8* | -67 | -34 | -11
Cc1ccc2nc(SCC(=O)Nc3ccc(F)cc3)nc(=O)n2c1 | -2 | -3 | -9 | -8 | 1
Cc1cc(N)n(-c2cc(C)c3ccccc3n2)n1 | -2 | 7.9* | -31 | -123 | -2
Fc1ccccc1N1CCN(CC2CC3C=CC2C3)CC1 (centres undefined) | 2 | -2 | -1 | -12 | -1
O=C(Cn1cncn1)N/N=C/c1ccc(Cl)cc1 | 2 | 0 | -11 | -16 | -4
Cc1ccc2nc(-c3ccc(NC(=O)COC(=O)c4ccco4)cc3)sc2c1 | -1 | 7.9* | -55 | -148 | -2
CCOC(=O)c1c(C)n(C)c2ccc(O)c(CN3CCN(C)CC3)c12 | -1 | -1 | -7 | 6 | -4
C/C=C/C(=O)N1CCC(C(=O)NCC2COc3ccccc3O2)CC1 (centres undefined) | · | -5 | 18 | · | ·
FC(F)(F)c1ccccc1Cn1ccc2ccc(-c3ccc4ccn(Cc5ccccc5C(F)(F)F)c4c3)cc21 | · | -2 | -14 | · | ·
Cc1ccc(NC(=O)/C=C/C(=O)O)c([N+](=O)[O-])c1 | 0 | 7.8* | -4 | -50 | -11
COC(=O)[C@H](C)N(Cc1cn(Cc2ccccc2)nn1)S(=O)(=O)c1ccccc1Br | · | 7.8* | 18 | · | ·
COC(=O)C1=C(C)N(Cc2ccc(C(F)(F)F)cc2)C(=NCc2ccc3c(c2)OCO3)NC1c1cccc(Cl)c1 (centres undefined) | · | -4 | -4 | · | -3
COc1ccc(CNCC#Cc2cccnc2)c(OC)c1 | · | -1 | -4 | · | ·
COc1ccccc1OCC(=O)NN=C(Cc1ccccc1)Cc1ccccc1 | 1 | -3 | -14 | -58 | -6
CCCCNC(=O)C[C@H]1C[C@@]2(C(=O)OC)C(=C[C@H](C3CCCC3)O[C@@H]2C)N(Cc2ccco2)C1=O | · | 7.8* | -11 | · | ·
CCC[C@H]1[C@@H](OC(=O)Oc2ccc([N+](=O)[O-])cc2)CC[C@@]23CCCN2C(=O)CCC[C@@H]13 | · | · | -11 | · | ·
Cc1ccc(C(C)C)c(OCc2ccc(C(=O)N/N=C/c3ccc(O)cc3O)cc2)c1 | 0 | -8 | 13 | -36 | 23*
Cc1ccc(S(=O)(=O)N2C=C(c3ccccc3)c3ccccc3-c3ccccc32)cc1 | · | · | 10 | · | ·
Cc1ccc2cc(C3CC(c4cccs4)=NN3S(C)(=O)=O)c(Cl)nc2c1 (centres undefined) | -4 | -2 | 1 | -16 | -5
O=c1[nH]c(CSc2ccccn2)nc2c1oc1ccccc12 | 0 | 7.8* | -17 | -132 | 1
CCOc1ccccc1-c1nc(-c2cc3ccc(C)cc3[nH]c2=O)no1 | 2 | -2 | 4 | 16 | -6
O=C(Nc1ccccc1Oc1ccccc1)c1ccccc1F | -3 | 9.5* | -1 | -8 | -3
SMILES | NR2E3 ag-1 | SMARCA2 act | COUP-TFII inh | NR2E3 ag-2 | GalR3 antag
CS(=O)(=O)c1nc(-c2ccccc2)cc(C(F)(F)F)n1 | 7 | -10 | -71 | -7 | 23*
COc1ccccc1C(=O)Nc1nnc(SCC(=O)Nc2ccc3c(c2)oc2ccccc23)s1 | -1 | 13* | 3 | 1 | -10
Cc1ccc(CN2CCCCC(NC(=O)c3ccccc3C)C2=O)cc1 (centres undefined) | · | -1 | -11 | · | ·
CC(=O)Nc1ccc(Nc2cc(C)nc3c(-c4ccc(Cl)cc4)c(C)nn23)cc1 | -1 | 7.9* | 10 | -10 | -3
COC(=O)C1CN(Cc2cn(Cc3ccc(OC)cc3)nn2)CCS(=O)(=O)N1Cc1ccc(Cl)cc1 (centres undefined) | · | -2 | -33 | · | ·
O=C1c2ccccc2-c2nnc(-c3ccccc3)cc21 | 1 | 7 | -11 | -120 | -2
